This is a sample that favours compounds with a hit; in the whole collection about 11% have one here.
WT yeast gro inh: growth inhibition of WT yeast, mitochondrial fusion screen | AID 1362 | hit rate 2.1% among 190,000 | mitochondrial fusion phenotypic screen, WT strain | inhibition, % at 10 µM; in the data active = inhibition above about 58%; tested in S. cerevisiae
G6PDH CS: L. mesenteroides G6PDH inhibition counter-screen; Purified L. mesenteroides G6PDH, diaphorase/resazurin coupled fluorescence, 45 min; hit rate 0.12% among 200,000; inhibition, % at 5 µM; AID 1020
Lmaj promast: Leishmania major promastigote growth inhibition. inhibition, % at 10 µM. Leishmania major promastigotes, resazurin fluorescence viability. hit rate 9% among 200,000. AID 1063;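 note: promastigotes grown with compound for 44 hours at 28 °C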
Diaph inh CS: inhibits diaphorase or chemically oxidizes, flagging diaphorase assay artifacts; inhibition, % at 20 µM; hit rate 0.69% among 190,000; diaphorase resazurin-to-resorufin fluorescence, NADH, 16 min; bacterial (C. kluyveri) enzyme, not human;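 active = primary screen inhibition at 20 µM above a set limit, cut at about 50% in these data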;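 note: plate controls were DMSO with full reaction for no effect and wells lacking NADH for full effect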
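Assay system: diaphorase enzyme from Clostridium kluyveri; Input: enzyme working solution with 0.14 U/mL diaphorase; Timing: 16 min at room temperature; Technique: resorufin fluorescence, excitation 544 nm, emission 590 nm; Benchmarks: positive control minus NADH, DMSO neutral control.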
Diaph act CS: diaphorase activation or chemical reduction counter-screen; Diaphorase/resazurin coupled assay, resorufin fluorescence, 16 min; hits give high values; 1 = vehicle wells, 0 = NADH-free wells; activation factor at 20 µM; hit rate 0.005% among 190,000;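 active = diaphorase activity raised at least twofold by the compound at 20 µM; inactive = activation factor below 2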
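Material: bacterial diaphorase enzyme (C. kluyveri); amount: enzyme 0.07 U/mL final; reagent: NADH substrate 0.114 mM plus resazurin dye 0.1 mM, final; doses: single compound dose of 20 µM, 1% DMSO final; timing: 16 min enzyme reaction, ambient temperature; measured by: fluorescence of resorufin, 544 nm excitation, 590 nm emission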
* hit, by the source's call; / = no result shown. Cut-off read from the data, not from the text of the source, unless noted: active = inhibition above about 50%; inactive = the rest.

SMILES | WT yeast gro inh | G6PDH CS | Lmaj promast | Diaph inh CS | Diaph act CS
O=C(/C=C/c1cccs1)Nc1cccc(NC(=O)/C=C/c2cccs2)n1 | 52 | -35 | 55* | 13 | 0.9
Oc1ccc2ccccc2c1CNc1cnc2ccccc2c1 | -12 | 25 | -5 | 60* | 0.4
c1ccc(Nc2c3c(nc4ccccc24)CCC3)cc1 | 10 | -4 | 76* | 3 | 1
COCCNc1nc(CSc2ccccc2)nc2sc(C)c(C)c12 | 23 | -19 | 47 | 11 | 0.9
Cc1ccc(N2C(=O)CC(Cc3cccc(C)c3)C2=O)cc1 (centres undefined) | 0 | 8 | -6 | 5 | 1
O=C1NC(c2ccccc2)=C(c2ccc3ccccc3n2)C(c2ccc(F)cc2)N1 (centres undefined) | 1 | -1 | 38 | 27 | 0.7
CC(C)C(NC(=O)c1ccccc1)c1nnc(SCC(=O)Nc2nccs2)n1C (centres undefined) | 2 | 2 | 49 | 4 | 1
CN1CCC(OC(=O)c2cccc(Br)c2)CC1 | -13 | -12 | 93* | 11 | 0.9
CN(CCOc1ccccc1)S(=O)(=O)c1ccc2oc3ccccc3c2c1 | 28 | 6 | 55* | 12 | 0.9
CCc1ccc(CNCc2ccc(OCC(O)CN(C)Cc3ccccc3)cc2)nc1 (centres undefined) | -6 | 8 | 85* | -38 | 1.4
Cc1ccc(C(=O)c2sc(Nc3ccccc3)c(C#N)c2N)cc1 | -14 | -3 | 74* | -3 | 1
Cc1ccc2[nH]cc(C(=O)CCl)c2c1 | -49 | 11 | 81* | 5 | 1
Cc1ccc(-c2cc(C(=O)N/N=C/c3c(C)nn(-c4ccccc4)c3C)n[nH]2)s1 | 10 | -12 | 58* | 26 | 0.7
CC(C)c1nnc(NC(=O)c2cccnc2)s1 | 10 | 10 | -6 | -13 | 1.1
COc1ccc(C2(CNC(=O)c3cccc([N+](=O)[O-])c3)CCOCC2)cc1 | 2 | -6 | -5 | 11 | 0.9
Cc1cc(C(=O)Nc2ccc3c(c2)OCCO3)c2ccccc2n1 | 7 | 5 | -2 | 6 | 0.9
COc1cc(OC)cc(-c2cc3nc(C)cc(N4CCN(C(=O)c5ccco5)CC4)n3n2)c1 | 9 | 14 | 2 | 14 | 0.9
O=C(Nc1nc2n(n1)C(c1ccc(Cl)cc1)CC(c1ccc(Cl)cc1)N2)c1ccco1 (centres undefined) | -4 | -28 | 76* | 25 | 0.8
CC(C)[C@H](NC(=O)c1ccco1)C(=O)OCC(=O)c1ccc2c(c1)NC(=O)CO2 | 1 | 4 | -4 | 12 | 0.9
CCOC(=O)c1ccc(NC(=S)NN2CCOCC2)cc1 | 2 | 0 | 53* | 12 | 0.9
COc1ccc2c(c1)SCCC2=O | -3 | 7 | -8 | 17 | 0.8
Cc1ccc(NC(=O)COC(=O)c2cccc3c(=O)c(C)c(-c4ccccc4)oc23)cc1 | 6 | -1 | 66* | 3 | 1
N=C1S/C(=C\c2ccco2)C(=O)N1c1nccs1 | 72 | 1 | 90* | 36 | 0.6
O=C(/C=C/c1ccco1)Nc1nc(-c2ccccn2)cs1 | 60 | 14 | 100* | 25 | 0.8
COc1cc(Nc2nc(-c3ccccc3)c3cc(C)ccc3n2)cc(OC)c1OC | 73* | 20 | 61* | 27 | 0.7
SMILES | WT yeast gro inh | G6PDH CS | Lmaj promast | Diaph inh CS | Diaph act CS
CCCNC(=S)NC1CC2CCC(C1)N2Cc1ccccc1 (centres undefined) | / | 3 | 66* | 4 | 1
COc1cccc(C(=O)CN(C(=O)c2ccc(Cl)cc2Cl)N2C(=O)c3ccccc3C2=O)c1 | -9 | 18 | 41 | 18 | 0.8
O=C(O)CCC(=O)Nc1ccc(Cc2ccc(NC(=O)CCC(=O)O)cc2)cc1 | 4 | 8 | 5 | 9 | 0.9
Cc1ncc(CO)c(/C=N/NC(=O)c2cc3c(s2)CCCC3)c1O | -7 | -23 | 98* | 32 | 0.7
C/C(=N\NC(=O)c1cccs1)C(C)(C)C | -6 | 4 | -6 | 8 | 0.9
COc1ccc(NC(=O)c2ccc(Cl)c(S(=O)(=O)N3CCc4ccccc4C3)c2)cn1 | 58* | -28 | 33 | 22 | 0.8
C/C(=N/O)c1ccccn1 | 2 | 3 | -6 | -10 | 1.1
Cc1ccc(-n2c(O)c(C=NC3CCS(=O)(=O)C3)c3ccccc3c2=O)cc1C (centres undefined) | 13 | 0 | 5 | 25 | 0.8
Clc1cc2cccnc2c2ccccc12 | 25 | 7 | -2 | 12 | 0.9
COc1ccc(N2C(=O)C(CC(N)=O)N(NC(=O)CCc3ccccc3)C2=O)cc1 (centres undefined) | -14 | 2 | -7 | -15 | 1.2
CCn1nnnc1NC(=O)c1cc(Cl)c(OC)c(Cl)c1 | 15 | 15 | -1 | 3 | 1
Cc1cc(C)c2c(-n3cccc3)nn(CC#N)c2n1 | -6 | 3 | -2 | 2 | 1
CC(C)NC(=O)C1CCN(C2CCN(CC3CC=CCC3)CC2)CC1 (centres undefined) | 20 | 9 | 9 | / | /
COC(=O)C1(CCSC)NC(c2ccco2)C2C(=O)N(C)C(=O)C21 (centres undefined) | -6 | 1 | -5 | 15 | 0.9
O=C(NC(=S)NCCc1ccccc1)C1CCCCC1 | 29 | 5 | 88* | 16 | 0.8
O=C(CN(c1ccc(F)cc1)S(=O)(=O)c1ccc2c(c1)OCCO2)NCc1ccccc1 | 1 | 1 | 96* | 8 | 0.9
COC(=O)NC1CCC(NC(=O)OC)CC1 (centres undefined) | 9 | 5 | -1 | 9 | 0.9
CCOc1ccc(C(Nc2cccnc2)c2cc(Cl)c3cccnc3c2O)cc1 (centres undefined) | -9 | 28 | 89* | 30 | 0.7
O=C(CSc1nc2ccccc2s1)Nc1ccc(Cl)c(C(=O)O)c1 | -1 | -5 | -9 | 15 | 0.9
CCc1cccc2c(C(=O)CN3C(=O)NC(C)(c4cccc5ccccc45)C3=O)c[nH]c12 (centres undefined) | 6 | 18 | 63* | 39 | 0.6
Cc1cccc(N2CCN(C(=O)C34CC5CC(CC(C5)C3)C4)CC2)c1C | 88* | 2 | 7 | 6 | 0.9
COC(=O)[C@@]1(Cc2ccc(OC)cc2)[C@H]2c3cc(C(=O)N4CCCC4)n(CCO)c3C[C@H]2CN1C(=O)c1ccccc1 | 2 | 25 | 0 | 14 | 0.9
CC(C)(C)NCC(O)CON=C1c2ccccc2-c2ccccc21 (centres undefined) | 34 | -6 | 99* | 8 | 0.9
COCCCNC(=O)c1ccc2c(c1)OCO2 | 5 | 22 | -5 | 20 | 0.8
Cc1ccc(NC(=O)c2ccc3c(c2)C(=O)N(Cc2cccnc2)C3=O)c(C)c1 | 14 | 5 | -6 | 0 | 1
CC(C)CCNC(=O)C(c1ccc(O)cc1)N(C(=O)C1COc2ccccc2O1)c1cccc(O)c1 (centres undefined) | 0 | 18 | -9 | 34 | 0.7
CCc1ccc(/C=N/NC(=S)NCCc2ccccc2)cc1 | -17 | 1 | 0 | 7 | 0.9
N#CC1=C(N)NC(SCc2ccc(Cl)cc2)=C(C#N)C12CCCCC2 | 11 | -6 | 99* | 30 | 0.7
CSC1=NC2C(N1)N(C)C(=O)N2C (centres undefined) | 3 | 6 | -3 | 8 | 0.9
